Source: ChEMBL document CHEMBL1124308, “Renin inhibitors. Dipeptide analogues of angiotensinogen utilizing a structurally modified phenylalanine residue to impart proteolytic stability” (J Med Chem, 1988)

Tests used:
Pepsin A (Sus scrofa) = Pepsin A (Sus scrofa) (UniProt P00791); experiment: Inhibition of porcine pepsin enzyme at 1*10e-5; details: concentration not given here
[1] = (§1) Ratio of IC50 value for human plasma renin(pH 7.4) and purified human renin(pH 6.0); type: functional
Cathepsin D (Bos taurus) = biological target: T1, Cathepsin D (Bos taurus) (UniProt P80209); experiment: Inhibition of bovine cathepsin D at 1*10e-5; details: concentration not given here
T1 sequence (whole entry): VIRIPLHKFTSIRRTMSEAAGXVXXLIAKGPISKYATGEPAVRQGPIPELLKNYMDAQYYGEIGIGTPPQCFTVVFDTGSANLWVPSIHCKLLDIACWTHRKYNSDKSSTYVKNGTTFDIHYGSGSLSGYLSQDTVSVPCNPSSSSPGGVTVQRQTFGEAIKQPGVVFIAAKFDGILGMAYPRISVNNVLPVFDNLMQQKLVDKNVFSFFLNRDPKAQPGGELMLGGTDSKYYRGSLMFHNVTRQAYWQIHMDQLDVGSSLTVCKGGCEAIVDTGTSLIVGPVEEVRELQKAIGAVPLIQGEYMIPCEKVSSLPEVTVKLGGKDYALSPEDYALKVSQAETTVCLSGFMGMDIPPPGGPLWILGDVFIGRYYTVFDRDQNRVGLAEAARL

Renin [2] = biological target: T2, Renin (Homo sapiens, UniProt P00797); experiment: Inhibition of purified human renin (pH 6.0)
T2 sequence (P00797 whole entry): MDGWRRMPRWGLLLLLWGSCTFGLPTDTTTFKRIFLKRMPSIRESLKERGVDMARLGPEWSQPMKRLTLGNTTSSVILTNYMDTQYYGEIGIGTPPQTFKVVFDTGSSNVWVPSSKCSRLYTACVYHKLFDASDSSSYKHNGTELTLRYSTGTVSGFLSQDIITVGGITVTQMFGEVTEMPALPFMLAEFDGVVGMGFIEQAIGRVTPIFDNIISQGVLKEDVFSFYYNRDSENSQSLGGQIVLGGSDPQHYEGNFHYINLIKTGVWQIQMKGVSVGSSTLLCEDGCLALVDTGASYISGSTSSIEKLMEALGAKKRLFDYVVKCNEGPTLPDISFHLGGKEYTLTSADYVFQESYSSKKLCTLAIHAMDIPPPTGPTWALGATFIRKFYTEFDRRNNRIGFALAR

Renin [3] = biological target: T2, Renin; experiment: Inhibition of human plasma renin (pH 7.4); type: cell-free
How it was run: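 Plasma renin assay at pH 7.4, adapted from an earlier method: 0.10 M HEPES buffer in place of maleate, incubation lengthened to 2.5 h, and angiotensin I measured by radioimmunoassay on the whole incubation sample. IC50 reported in nM.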

chymotrypsin = experiment: The compound was tested […] for chymotrypsin susceptibility (degradation); type: ADME
[4] = as §1

Chain of Pepsin A (Sus scrofa) (P00791 60-385 limits assumed): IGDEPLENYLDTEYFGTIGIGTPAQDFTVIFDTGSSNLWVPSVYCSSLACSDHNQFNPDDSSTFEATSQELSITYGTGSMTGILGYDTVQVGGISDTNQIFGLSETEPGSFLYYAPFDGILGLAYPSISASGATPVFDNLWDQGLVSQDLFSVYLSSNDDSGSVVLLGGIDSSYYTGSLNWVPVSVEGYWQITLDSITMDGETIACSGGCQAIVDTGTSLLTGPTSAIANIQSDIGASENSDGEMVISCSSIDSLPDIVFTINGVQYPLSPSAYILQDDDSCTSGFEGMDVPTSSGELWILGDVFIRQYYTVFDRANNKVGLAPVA

Row | inhibition (Pepsin A (Sus scrofa)) [%] | inhibition (Cathepsin D (Bos taurus)) [%] | IC50 (Renin [2]) [nM] | IC50 (Renin [3]) [nM] | half-life (chymotrypsin) [min] | Ratio [4] | SMILES | Ratio [1]
1 | 4 | 3 |  |  |  |  | COc1ccc(C[C@H](NC(=O)N2CCOCC2)C(=O)N[C@@H](Cc2c[nH]cn2)C(=O)N[C@@H](CC2CCCCC2)[C@@H](O)[C@@H](O)CC(C)C)cc1 | 3.2
2 |  |  | 2.6 | 65 |  |  | CC(C)C[C@H](O)[C@H](O)[C@H](CC1CCCCC1)NC(=O)[C@H](Cc1cnc[nH]1)NC(=O)[C@@H](NC(=O)N1CCOCC1)C(C)(C)c1ccccc1 | 
3 | 0 | 0 | 0.29 | 1.3 | 227 | 4.5 | CC(C)C[C@H](O)[C@H](O)[C@H](CC1CCCCC1)NC(=O)[C@H](Cc1c[nH]cn1)NC(=O)[C@@H](CC(=O)N1CCOCC1)Cc1ccccc1 | 
4 | 0 | 0 | 0.58 | 5.3 |  |  | CC(C)C[C@H](O)[C@H](O)[C@H](CC1CCCCC1)NC(=O)[C@H](Cc1c[nH]cn1)NC(=O)/C(=C/c1ccccc1)NC(=O)N1CCOCC1 | 9.1
5 | 0 | 0 |  |  |  | 2.5 | CC(C)C[C@H](O)[C@H](O)[C@H](CC1CCCCC1)NC(=O)[C@H](Cc1c[nH]cn1)NC(=O)[C@H](Cc1ccccc1)NC(=O)N1CCOCC1 | 
6 |  |  | 0.55 | 0.98 | 34.3 |  | CC(C)C[C@H](O)[C@H](O)[C@H](CC1CCCCC1)NC(=O)[C@H](Cc1cnc[nH]1)NC(=O)[C@H](Cc1ccccc1)NC(=O)N(C)CCO | 
7 | 3 | 3 |  |  |  |  | CC(C)C[C@H](O)[C@H](O)[C@H](CC1CCCCC1)NC(=O)[C@H](Cc1c[nH]cn1)NC(=O)[C@@H](NC(=O)N1CCOCC1)C(C)(C)c1ccccc1 | 25
8 |  |  | 0.35 | 0.89 | 2.2 |  | CC(C)C[C@H](O)[C@H](O)[C@H](CC1CCCCC1)NC(=O)[C@H](Cc1cnc[nH]1)NC(=O)[C@H](Cc1ccccc1)NC(=O)N1CCOCC1 | 
9 |  |  | 0.76 | 2.4 | 727 |  | COc1ccc(C[C@H](NC(=O)N2CCOCC2)C(=O)N[C@@H](Cc2cnc[nH]2)C(=O)N[C@@H](CC2CCCCC2)[C@@H](O)[C@@H](O)CC(C)C)cc1 | 
10 | 3 | 0 |  |  |  |  | CC(C)C[C@H](O)[C@H](O)[C@H](CC1CCCCC1)NC(=O)[C@H](Cc1c[nH]cn1)NC(=O)[C@H](Cc1ccccc1)NC(=O)N(C)CCO | 1.8
11 | 0 | 0 | 0.82 | 3 | 233 |  | CC(C)C[C@H](O)[C@H](O)[C@H](CC1CCCCC1)NC(=O)[C@H](Cc1c[nH]cn1)NC(=O)[C@H](Cc1ccccc1)OC(=O)N1CCOCC1 | 3.7
12 | 6 | 0 | 0.3 | 2 | 9.6 |  | CC(C)C[C@H](O)[C@H](O)[C@H](CC1CCCCC1)NC(=O)[C@H](Cc1c[nH]cn1)NC(=O)[C@H](CCc1ccccc1)NC(=O)N1CCOCC1 | 6.7
13 | 0 | 0 | 0.94 | 2.5 |  |  | CC(C)C[C@H](O)[C@H](O)[C@H](CC1CCCCC1)NC(=O)[C@H](Cc1c[nH]cn1)N(C)C(=O)[C@H](Cc1ccccc1)NC(=O)N1CCOCC1 | 2.7
14 | 11 | 3 | 0.5 | 3.3 | 17.5 |  | CC(C)C[C@H](O)[C@H](O)[C@H](CC1CCCCC1)NC(=O)[C@H](Cc1c[nH]cn1)NC(=O)[C@H](Cc1ccccc1)NC(=O)N(C)C | 6.6
15 | 8 | 0 | 0.79 | 2.1 | 1260 |  | CC(C)C[C@H](O)[C@H](O)[C@H](CC1CCCCC1)NC(=O)[C@H](Cc1c[nH]cn1)NC(=O)/C(=C/c1ccccc1)CC(=O)N1CCOCC1 | 2.7
16 | 4 | 2 | 0.42 | 0.68 | 3.3 |  | CC(C)C[C@H](O)[C@H](O)[C@H](CC1CCCCC1)NC(=O)[C@H](Cc1c[nH]cn1)NC(=O)[C@H](Cc1ccccc1)NC(=O)N1CCC(O)CC1 | 1.6
17 | 2 | 1 | 14 | 140 |  |  | CC(C)C[C@H](O)[C@H](O)[C@H](CC1CCCCC1)NC(=O)[C@H](Cc1c[nH]cn1)NC(=O)[C@@H](Cc1ccccc1)NC(=O)N1CCOCC1 | 10

Row | SMILES | inhibition (Pepsin A (Sus scrofa)) [%] | inhibition (Cathepsin D (Bos taurus)) [%] | IC50 (Renin [2]) [nM] | IC50 (Renin [3]) [nM] | half-life (chymotrypsin) [min] | Ratio [4] | Ratio [1]
18 | CC(C)C[C@H](O)[C@H](O)[C@H](CC1CCCCC1)NC(=O)[C@H](Cc1c[nH]cn1)NC(=O)[C@H](Cc1ccccc1)NC(=O)N1CCNCC1 | 0 | 0 |  | 4.5 | 6.9 |  | 6.9
